The record followed here is ChEMBL document CHEMBL1125477, “Highly potent and selective heptapeptide antagonists of the neurokinin NK-2 receptor” (J Med Chem, 1992).

SMILES strings stand for the structures.

Holding throughout (format): functional, tissue-based
For assay [1], the target named is T1, Substance-K receptor (Rattus norvegicus) (UniProt P16610).
T1 sequence (whole entry): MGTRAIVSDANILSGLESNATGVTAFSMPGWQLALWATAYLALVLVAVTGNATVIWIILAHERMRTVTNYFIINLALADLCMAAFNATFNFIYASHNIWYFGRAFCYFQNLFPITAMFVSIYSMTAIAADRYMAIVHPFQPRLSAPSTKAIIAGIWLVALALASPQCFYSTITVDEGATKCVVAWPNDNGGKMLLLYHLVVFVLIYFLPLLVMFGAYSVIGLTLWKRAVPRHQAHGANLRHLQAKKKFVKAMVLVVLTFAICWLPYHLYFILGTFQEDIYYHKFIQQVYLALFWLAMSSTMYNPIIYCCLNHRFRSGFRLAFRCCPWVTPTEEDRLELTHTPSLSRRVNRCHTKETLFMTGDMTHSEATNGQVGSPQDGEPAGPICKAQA
Briefly: Compound was evaluated for antagonism of contractile response of rat colon muscularis mucosae (RC) at tachykinin receptor 2. The note with it: Muscularis mucosa. The method in brief: (§1)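 Colon muscularis mucosae from male AHA rats (250–500 g), killed by concussion and exsanguination. Contraction to neurokinin A (NK-2). At least two control agonist curves, then a single antagonist concentration per tissue. Equiactive agonist concentration-ratio taken at half-maximal response. pK_B = log(CR−1) − log[antagonist]. Mean ± SE over four to eight preparations.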

The target of assay [2] is Substance-P receptor (Cavia porcellus) (UniProt P30547). Briefly: Compound was evaluated for antagonism of contractile response of guinea pig ileum longitudinal smooth muscle (GPI) at tachykinin receptor 1. The gist of the method: (§2)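 Isolated longitudinal smooth muscle of ileum from male Dunkin-Hartley guinea-pigs (300–600 g), killed by concussion and exsanguination. Contraction to SP methyl ester (NK-1 agonist). At least two control agonist curves, then one antagonist concentration per preparation. Concentration-ratio read graphically at half-maximal response. pK_B = log(CR−1) − log[antagonist]. Mean ± SE over four to eight tissues.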

In assay [3] the target is T1, Substance-K receptor (Rattus norvegicus). Description: Compound was evaluated for antagonism of contractile response of rat colon muscularis mucosae (RC) at Tachykinin receptor 2. The note with it: Muscularis mucosa. The method in brief: as §1
Assay [4] deals with Substance-P receptor (Cavia porcellus) (UniProt P30547). Description: Compound was evaluated for antagonism of contractile response of guinea pig ileum longitudinal smooth muscle (GPI) at Tachykinin receptor 1. The gist of the method:
as §2

Substance-P receptor (Cavia porcellus), sequence (P30547 whole entry): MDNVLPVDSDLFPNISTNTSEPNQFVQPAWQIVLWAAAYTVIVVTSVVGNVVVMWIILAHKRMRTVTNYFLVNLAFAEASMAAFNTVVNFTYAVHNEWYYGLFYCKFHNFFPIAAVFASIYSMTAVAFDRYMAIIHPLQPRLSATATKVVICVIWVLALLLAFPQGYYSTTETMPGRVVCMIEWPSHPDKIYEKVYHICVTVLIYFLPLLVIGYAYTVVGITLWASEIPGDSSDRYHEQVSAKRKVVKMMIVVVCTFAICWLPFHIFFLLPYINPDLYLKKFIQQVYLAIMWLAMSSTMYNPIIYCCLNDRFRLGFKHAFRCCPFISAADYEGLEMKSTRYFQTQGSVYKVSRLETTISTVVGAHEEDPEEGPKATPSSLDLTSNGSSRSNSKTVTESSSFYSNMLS

For `CCCC[C@H](NC(=O)[C@@H]1CCCN1C(=O)[C@H]1CCCN1C(=O)[C@H](Cc1ccccc1)NC(=O)[C@@H](Cc1c[nH]c2ccccc12)NC(=O)[C@H](C)NC(=O)[C@H](CCCN=C(N)N)NC(=O)OCc1ccccc1)C(N)=O`, the pKB (as a rule, −log10 of the KB, conventionally taken in molar units) in assay [1] came to 7.5; in assay [2] it was 6.7.

With `CCCC[C@H](NC(=O)[C@@H]1CCCN1C(=O)[C@H]1CCCN1C(=O)[C@H](Cc1ccccc1)NC(=O)[C@@H](C)NC(=O)[C@H](C)NC(=O)[C@H](CCCN=C(N)N)NC(=O)OC(C)(C)C)C(N)=O`, the pKB in assay [1] was 5.6; in assay [2], 4.8.

As for `CCCC[C@H](NC(=O)[C@@H]1CCCN1C(=O)[C@H]1CCCN1C(=O)[C@H](Cc1ccccc1)NC(=O)[C@H]1CCCN1C(=O)[C@H](C)NC(=O)[C@H](CCCN=C(N)N)NC(=O)OC(C)(C)C)C(N)=O`, the pKB in assay [1] amounted to 5.2; in assay [2], 4.5.

With `CCCC[C@H](NC(=O)[C@@H]1CCCN1C(=O)[C@H]1CCCN1C(=O)[C@H](Cc1ccccc1)NC(=O)[C@@H](Cc1c[nH]c2ccccc12)NC(=O)[C@H](C)NC(=O)[C@H](CCC(=O)OCc1ccccc1)NC(=O)OC(C)(C)C)C(N)=O`, the pKB in assay [1] turned out to be 7.4; in assay [2], 6.6.

For the compound `CCCC[C@H](NC(=O)[C@@H]1CCCN1C(=O)[C@H]1N(C(=O)[C@H](Cc2ccccc2)NC(=O)[C@@H](Cc2c[nH]c3ccccc23)NC(=O)[C@H](C)NC(=O)[C@@H](N)CCCN=C(N)N)CSC1(C)C)C(N)=O`, the figures for the pKB in assay [3] and in assay [4] were 5.9 and 4.7, respectively.

`CCCC[C@H](NC(=O)[C@H](CC(C)C)NC(=O)[C@@H](Cc1c[nH]c2ccccc12)NC(=O)[C@H](Cc1ccccc1)NC(=O)[C@@H](Cc1c[nH]c2ccccc12)NC(=O)[C@H](CCC(N)=O)NC(=O)[C@H](CCCN=C(N)N)NC(=O)OC(C)(C)C)C(N)=O`: the pKB in assay [1] was found to be 6.5; in assay [2], 7.1.

Take `CCCC[C@H](NC(=O)[C@@H]1CCCN1C(=O)[C@H]1CCCN1C(=O)[C@H](Cc1ccccc1)NC(=O)[C@H](Cc1c[nH]c2ccccc12)NC(=O)[C@H](C)NC(=O)[C@H](CCCN=C(N)N)NC(=O)OC(C)(C)C)C(N)=O`: the pKB in assay [1] is 6.4; in assay [2] it was less than 5.

With `CCCC[C@H](NC(=O)[C@@H]1CCCN1C(=O)[C@H]1CCCN1C(=O)[C@H](Cc1ccccc1)NC(=O)[C@@H](Cc1c[nH]c2ccccc12)NC(=O)[C@H](C)NC(=O)[C@H](N)CCC(=O)OCc1ccccc1)C(N)=O`, the pKB in assay [3] was 7.2; in assay [4], less than 5.5.

As to `CCCCCNC(=O)[C@@H]1CCCN1C(=O)[C@H]1CCCN1C(=O)[C@H](Cc1ccccc1)NC(=O)[C@@H](Cc1c[nH]c2ccccc12)NC(=O)[C@H](C)NC(=O)[C@H](CCCN=C(N)N)NC(=O)OC(C)(C)C`, the results for the pKB in assay [1] and in assay [2] were 7.6 and 5.8, respectively.

Regarding `C[C@H](NC(=O)[C@H](CCCN=C(N)N)NC(=O)OC(C)(C)C)C(=O)N[C@H](Cc1c[nH]c2ccccc12)C(=O)N[C@@H](Cc1ccccc1)C(=O)N1CCC[C@@H]1C(=O)N1CCC[C@H]1C(=O)NCC(N)=O`, the values for the pKB in assay [1] and in assay [2] were 7 and 5.3, respectively.

In turn, `CCCC[C@H](NC(=O)[C@@H]1CCCN1C(=O)[C@H]1CCCN1C(=O)[C@H](Cc1ccccc1)NC(=O)[C@@H](Cc1ccccc1)NC(=O)[C@H](C)NC(=O)[C@H](CCCN=C(N)N)NC(=O)OC(C)(C)C)C(N)=O` registered a pKB in assay [1] of 6.4.

As for `CCCC[C@H](NC(=O)[C@@H]1CCCN1C(=O)[C@H]1CCCN1C(=O)[C@H](Cc1ccccc1)NC(=O)[C@@H](Cc1c[nH]c2ccccc12)NC(=O)[C@H](C)NC(=O)[C@H](CCC(=O)O)NC(=O)OC(C)(C)C)C(N)=O`, the pKB in assay [3] is 6.5; in assay [4], less than 4.5.

Turning to `CSCC[C@H](NC(=O)[C@@H]1CCCN1C(=O)[C@H]1CCCN1C(=O)[C@H](Cc1ccccc1)NC(=O)[C@@H](Cc1c[nH]c2ccccc12)NC(=O)[C@H](C)NC(=O)[C@H](CCCN=C(N)N)NC(=O)OC(C)(C)C)C(N)=O`, the pKB in assay [1] was 6.2; in assay [2] it was less than 4.5.

For `CCCC[C@H](NC(=O)[C@@H]1CCCN1C(=O)[C@H]1CCCN1C(=O)[C@H](Cc1ccccc1)NC(=O)[C@@H](Cc1c[nH]c2ccccc12)NC(=O)[C@H](C)NC(=O)[C@H](CCCCN)NC(=O)OC(C)(C)C)C(N)=O`, the values for the pKB in assay [3] and in assay [4] were 7.1 and 4.8, respectively.

`CCCC[C@H](NC(=O)C1CCCN1C(=O)[C@H]1CCCN1C(=O)[C@H](Cc1ccccc1)NC(=O)[C@@H](Cc1c[nH]c2ccccc12)NC(=O)CCCCNC(=O)OC(C)(C)C)C(N)=O` (stereo not given in full) showed a pKB in assay [3] of 7.6.

On to `CCCC[C@H](NC(=O)[C@H](CC(C)C)NC(=O)[C@@H](Cc1c[nH]c2ccccc12)NC(=O)[C@H](Cc1ccccc1)NC(=O)[C@@H](Cc1c[nH]c2ccccc12)NC(=O)[C@H](CCC(N)=O)NC(=O)[C@@H](N)CCCN=C(N)N)C(N)=O`, for which the pKB in assay [1] turned out to be 5.7; in assay [2], 6.4.

On to `CNC(=O)[C@@H]1CCCN1C(=O)[C@H]1CCCN1C(=O)[C@H](Cc1ccccc1)NC(=O)[C@@H](Cc1c[nH]c2ccccc12)NC(=O)[C@H](C)NC(=O)[C@H](CCCN=C(N)N)NC(=O)OC(C)(C)C`, for which the pKB in assay [1] was 7.5; in assay [2] it was 5.1.

Turning to `CCCC[C@H](NC(=O)[C@@H]1CCCN1C(=O)[C@H]1CCCN1C(=O)[C@H](Cc1ccccc1)NC(=O)[C@@H](Cc1c[nH]c2ccccc12)NC(=O)[C@H](C)NC(=O)[C@@H](CCC(=O)OCc1ccccc1)NC(=O)OC(C)(C)C)C(N)=O`, the values for the pKB in assay [1] and in assay [2] were 7.1 and 6, respectively.

With `CCCC[C@H](NC(=O)[C@H](CC(C)C)NC(=O)[C@@H](Cc1c[nH]c2ccccc12)NC(=O)[C@H](Cc1ccccc1)NC(=O)[C@@H](Cc1c[nH]c2ccccc12)NC(=O)[C@H](C)NC(=O)[C@H](CCCN=C(N)N)NC(=O)OC(C)(C)C)C(N)=O`, the pKB stood at 6.5 in assay [1] and 6.9 in assay [2].

`CCCC[C@H](NC(=O)[C@@H]1CCCN1C(=O)[C@H]1CCCN1C(=O)[C@H](Cc1ccccc1)NC(=O)[C@@H](Cc1c[nH]c2ccccc12)NC(=O)[C@H](C)NC(=O)[C@H](CCCN=C(N)N)NC(C)=O)C(N)=O`: the results for the pKB in assay [1] and in assay [2] were 5.6 and 4.6, respectively.

As to `CCCC[C@H](NC(=O)[C@@H]1CCCN1C(=O)[C@H]1CCCN1C(=O)[C@H](Cc1ccccc1)NC(=O)[C@@H](Cc1c[nH]c2ccccc12)NC(=O)[C@H](C)NC(=O)[C@@H](CCCN=C(N)N)NC(=O)OC(C)(C)C)C(N)=O`, the results for the pKB in assay [1] and in assay [2] were 5.2 and 5.7, respectively.
